From ChEMBL document CHEMBL3526090, “Pharmacokinetic mechanism involved in the prolonged high retention of laninamivir in mouse respiratory tissues after intranasal administration of its prodrug laninamivir octanoate” (Drug Metab Dispos, 2013)
Values after ≈ are worked out from the molar mass of the structure shown.

Tests used:
[1] = Tmax in BALB/cAnNCrlCrlj mouse epithelial lining fluid at 0.5 umol/kg administered intranasally; type: ADME, tissue-based; conditions: inhaled or intranasal
Outline: (§1)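 Female BALB/c mice (7 weeks old) received a single intranasal dose of 0.5 μmol/kg at 2.5 ml/kg, with N=3–4 per time point up to 24 h. Plasma, BAL fluid (3 × 1 ml PBS pH 7.4) and lung homogenate were taken, and AEBSF was added to a final 5 mM. LO and laninamivir were measured by LC-MS/MS. ELF levels were corrected using the urea ratio between plasma and BAL. Non-compartmental analysis on mean concentrations gave Cmax/Tmax by observation, t1/2 from ≥3 terminal log points, and AUClast by the trapezoidal method.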

Lung [2] = assay: Cmax in BALB/cAnNCrlCrlj mouse lung at 0.5 umol/kg administered intranasally; type: ADME; set-up: dose 0.5 umol/kg, route nasal; conditions: in vivo, inhaled_or_intranasal; outline: as §1
[3] = Tmax in BALB/cAnNCrlCrlj mouse plasma at 0.5 umol/kg administered intranasally; type: ADME, cell-free; conditions: inhaled or intranasal; outline: as §1
[4] = AUClast in BALB/cAnNCrlCrlj mouse plasma at 0.5 umol/kg administered intranasally; type: ADME, cell-free; set-up: dose 0.5 umol/kg, time 0 - last, route nasal; conditions: inhaled or intranasal; outline: as §1
[5] = Cmax in BALB/cAnNCrlCrlj mouse epithelial lining fluid at 0.5 umol/kg administered intranasally; type: ADME, tissue-based; set-up: dose 0.5 umol/kg, route nasal; conditions: inhaled or intranasal; outline: as §1
[6] = Prodrug activation in primary cultured BALB/c mouse airway epithelial cells assessed as formation of laninamivir measured at 60 mins by LC-MS/MS analysis; type: cell-based; conditions: epithelial cell, 1 h
Outline: (§2)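 Primary airway epithelial cells from BALB/c mice were obtained by collagenase digestion and negative immunomagnetic selection, then grown to confluence on collagen I. Cells were pre-incubated 30 min in serum-free F-12K. For the time course they were exposed to 50 μM LO for up to 120 min; for concentration dependence, to 10–1000 μM LO for 60 min, at 37°C. After ice-cold PBS washes and Triton lysis, intracellular LO and laninamivir were measured by LC-MS/MS and normalized to Lowry protein, in triplicate.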

[7] = Prodrug activation in primary cultured BALB/c mouse airway epithelial cells assessed as formation of laninamivir measured at 50 uM measured at 24 hrs by LC-MS/MS analysis; type: cell-based; conditions: epithelial cell
Outline: (§3)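 Confluent primary BALB/c airway epithelial cells were loaded with 50 μM LO for 60 min and then washed. They were then incubated in drug-free medium at 37°C for up to 24 h, with the medium fully replaced at each sampling point. Cells were washed with ice-cold PBS and lysed. LO and laninamivir in medium and cells were measured by LC-MS/MS and normalized to Lowry protein, in triplicate. Release and hydrolysis rate constants were obtained by first-order compartmental modelling.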

[8] = Elimination half life in BALB/cAnNCrlCrlj mouse epithelial lining fluid at 0.5 umol/kg administered intranasally; type: ADME, tissue-based; outline: as §1
[9] = Lipophilicity, log D of the compound at pH 7.4; type: physicochemical; conditions: buffer
[10] = Drug uptake in primary cultured BALB/c mouse airway epithelial cells at 50 uM measured up to 90 mins by LC-MS/MS analysis; type: ADME, cell-based; conditions: epithelial cell; outline: as §2
[11] = Prodrug activation in primary cultured BALB/c mouse airway epithelial cells assessed as formation of laninamivir at 50 uM measured up to 60 to 90 mins by LC-MS/MS analysis; type: cell-based; conditions: epithelial cell; outline: as §2
[12] = Aqueous solubility of the compound; type: physicochemical; conditions: buffer
Lung [13] = assay: AUClast in BALB/cAnNCrlCrlj mouse lung at 0.5 umol/kg administered intranasally; type: ADME; conditions: in vivo, inhaled_or_intranasal; outline: as §1
[14] = Tmax in BALB/cAnNCrlCrlj mouse lung at 0.5 umol/kg administered intranasally; type: ADME; conditions: inhaled or intranasal; outline: as §1
[15] = Elimination half life in BALB/cAnNCrlCrlj mouse plasma at 0.5 umol/kg administered intranasally; type: ADME, cell-free; conditions: inhaled or intranasal, read-out: beta t1/2 (converted); outline: as §1
[16] = Drug uptake in BALB/cAnNCrlCrlj mouse epithelial lining fluid at 0.5 umol/kg administered intranasally measured at 4 hrs by LC-MS/MS analysis; type: ADME, tissue-based; conditions: inhaled or intranasal, read-out: Drug uptake
Outline: (§4)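 Female BALB/c mice were dosed intranasally at 0.5 μmol/kg (2.5 ml/kg), N=3–4 per time point. At each sampling time, blood was taken by cardiac puncture, BAL was done with 3 × 1 ml PBS, and lungs were homogenized in 50% acetonitrile. LO and laninamivir were quantified by LC-MS/MS, calibrated over 1–100 ng/ml and 0.5–100 ng/ml respectively. ELF concentration was calculated as CBAL × (urea in plasma / urea in BAL).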

[17] = Cmax in BALB/cAnNCrlCrlj mouse plasma at 0.5 umol/kg administered intranasally; type: ADME, cell-free; set-up: dose 0.5 umol/kg, route nasal; conditions: inhaled or intranasal; outline: as §1
[18] = AUClast in BALB/cAnNCrlCrlj mouse epithelial lining fluid at 0.5 umol/kg administered intranasally; type: ADME, tissue-based; set-up: dose 0.5 umol/kg, route nasal, time 0 - last; conditions: inhaled or intranasal; outline: as §1
Lung [19] = assay: (§5) Elimination half life in BALB/cAnNCrlCrlj mouse lung at 0.5 umol/kg administered intranasally; type: ADME, tissue-based; conditions: in vivo, inhaled_or_intranasal; outline: as §1
[20] = Elimination half life in BALB/cAnNCrlCrlj mouse epithelial lining fluid treated with laninamivir octanoate at 0.5 umol/kg administered intranasally; type: ADME; conditions: inhaled or intranasal, read-out: beta t1/2 (converted); outline: as §1
[21] = Drug uptake in BALB/cAnNCrlCrlj mouse epithelial lining fluid treated with laninamivir octanoate at 0.5 umol/kg administered intranasally measured at 24 hrs by LC-MS/MS analysis; type: ADME, tissue-based; conditions: inhaled or intranasal, read-out: Drug uptake; outline: as §4
[22] = Drug uptake in BALB/cAnNCrlCrlj mouse epithelial lining fluid treated with laninamivir octanoate at 0.5 umol/kg administered intranasally measured at 4 hrs by LC-MS/MS analysis; type: ADME; conditions: inhaled or intranasal, read-out: Drug uptake; outline: as §4
[23] = Cmax in BALB/cAnNCrlCrlj mouse plasma treated with laninamivir octanoate at 0.5 umol/kg administered intranasally; type: ADME, cell-free; set-up: dose 0.5 umol/kg, route nasal; conditions: inhaled or intranasal; outline: as §1
[24] = Tmax in BALB/cAnNCrlCrlj mouse epithelial lining fluid treated with laninamivir octanoate at 0.5 umol/kg administered intranasally; type: ADME, tissue-based; conditions: inhaled or intranasal; outline: as §1
Lung [25] = assay: Cmax in BALB/cAnNCrlCrlj mouse lung treated with laninamivir octanoate at 0.5 umol/kg administered intranasally; type: ADME; set-up: dose 0.5 umol/kg, route nasal; conditions: in vivo, inhaled_or_intranasal; outline: as §1
Plasma = assay: Drug uptake in BALB/cAnNCrlCrlj mouse plasma at 0.5 umol/kg administered intranasally measured after 8 hrs by LC-MS/MS analysis; type: ADME, cell-free; conditions: inhaled_or_intranasal; outline: as §4
Lung [26] = assay: AUClast in BALB/cAnNCrlCrlj mouse lung treated with laninamivir octanoate at 0.5 umol/kg administered intranasally; type: ADME; conditions: in vivo, inhaled_or_intranasal; outline: as §1
[27] = AUClast in BALB/cAnNCrlCrlj mouse plasma treated with laninamivir octanoate at 0.5 umol/kg administered intranasally; type: ADME, cell-free; set-up: dose 0.5 umol/kg, time 0 - last, route nasal; conditions: inhaled or intranasal; outline: as §1
[28] = Cmax in BALB/cAnNCrlCrlj mouse epithelial lining fluid treated with laninamivir octanoate at 0.5 umol/kg administered intranasally; type: ADME; set-up: dose 0.5 umol/kg, route nasal; conditions: inhaled or intranasal; outline: as §1
[29] = Tmax in human treated with laninamivir octanoate at 40 mg administered intranasally; type: ADME, organism-based; conditions: in vivo, inhaled or intranasal
[30] = Drug level in primary cultured BALB/c mouse airway epithelial cells treated with laninamivir octanoate at 50 uM measured at 24 hrs by LC-MS/MS analysis; type: ADME, cell-based; conditions: epithelial cell; outline: as §3
[31] = Elimination half life in BALB/cAnNCrlCrlj mouse lung treated with laninamivir octanoate at 0.5 umol/kg administered intranasally; type: ADME, tissue-based; conditions: inhaled or intranasal, read-out: beta t1/2 (converted); outline: as §1
[32] = Tmax in BALB/cAnNCrlCrlj mouse plasma treated with laninamivir octanoate at 0.5 umol/kg administered intranasally; type: ADME, cell-free; conditions: inhaled or intranasal; outline: as §1
[33] = Elimination half life in human treated with laninamivir octanoate administered intranasally; type: ADME, organism-based; conditions: in vivo, inhaled or intranasal, read-out: beta t1/2 (converted)
[34] = AUClast in BALB/cAnNCrlCrlj mouse epithelial lining fluid treated with laninamivir octanoate at 0.5 umol/kg administered intranasally; type: ADME, tissue-based; set-up: dose 0.5 umol/kg, time 0 - last, route nasal; conditions: inhaled or intranasal; outline: as §1
Lung [35] = assay: Drug concentration in BALB/cAnNCrlCrlj mouse lung treated with laninamivir octanoate at 0.5 umol/kg administered intranasally measured at 24 hrs; conditions: in vivo, inhaled_or_intranasal
[36] = Elimination half life in BALB/cAnNCrlCrlj mouse plasma treated with laninamivir octanoate at 0.5 umol/kg administered intranasally; type: ADME, cell-free; conditions: inhaled or intranasal, read-out: beta t1/2 (converted); outline: as §1
[37] = Drug level in primary cultured BALB/c mouse airway epithelial cells treated with laninamivir octanoate at 50 uM measured up 60 to 90 mins by LC-MS/MS analysis; type: ADME, cell-based; conditions: epithelial cell; outline: as §2
Lung [38] = assay: Drug uptake in BALB/cAnNCrlCrlj mouse lung at 0.5 umol/kg administered intranasally measured at 24 hrs by LC-MS/MS analysis; type: ADME, tissue-based; conditions: in vivo, inhaled_or_intranasal; outline: as §4
[39] = Tmax in BALB/cAnNCrlCrlj mouse lung treated with laninamivir octanoate at 0.5 umol/kg administered intranasally; type: ADME; conditions: inhaled or intranasal; outline: as §1
[40] = as §5; type: ADME, tissue-based; conditions: BALB/cAnNCrlCrlj, lung, inhaled or intranasal, 0.5 umol/kg, read-out: beta t1/2 (converted); outline: as §1

CCCCCCCC(=O)OC[C@@H](O)[C@@H](OC)[C@@H]1OC(C(=O)O)=C[C@H](NC(=N)N)[C@H]1NC(C)=O [LANINAMIVIR OCTANOATE]
Tmax [1]: 1.98 min | Cmax (Lung [2]): 1760 pmol/g | Tmax [3]: 0.5 h | AUC(0-t) [4]: 0.323 µM·h | Cmax [5]: 20400 nM | Drug metabolism [6]: Dose-dependent effect | Drug metabolism [7]: metabolite_detected | beta t1/2 ([8]; in vivo, inhaled_or_intranasal): 1.1 h | logD [9]: -0.01 | Drug uptake [10]: Active | Drug metabolism [11]: metabolite_detected | solubility [12]: 1270 µM (≈ 600 µg/mL) | AUClast (Lung [13]): 4480 pmol·h/g | Tmax [14]: 0.5 h | half-life [15]: 0.6 h | concentration at 4 h [16]: 348 nM | Cmax [17]: 242 nM | AUC(0-t) [18]: 23.6 µM·h | beta t1/2 (Lung [19]): 1.3 h

CO[C@@H]([C@@H]1OC(C(=O)O)=C[C@H](NC(=N)N)[C@H]1NC(C)=O)[C@H](O)CO [LANINAMIVIR]
half-life [20]: 25.1 h | Tmax [1]: 1.98 min | concentration at 24 h [21]: 842 nM | concentration at 4 h [22]: 1150 nM | Cmax (Lung [2]): 1020 pmol/g | Cmax [23]: 181 nM | Tmax [24]: 1 h | Tmax [3]: 0.5 h | Cmax (Lung [25]): 4350 pmol/g | Drug uptake (Plasma): Not Active | AUC(0-t) [4]: 0.782 µM·h | Cmax [5]: 19900 nM | AUClast (Lung [26]): 75800 pmol·h/g | AUC(0-t) [27]: 0.445 µM·h | Cmax [28]: 1520 nM | Tmax [29]: 4 h | half-life ([8]; BALB/cAnNCrlCrlj, epithelial lining fluid, inhaled or intranasal, 0.5 umol/kg, read-out: beta t1/2 (converted)): 25.4 h | logD [9]: -2.18 | Drug metabolism [30]: metabolite_detected | AUClast (Lung [13]): 9890 pmol·h/g | half-life [31]: 30.9 h | Tmax [32]: 1 h | half-life [33]: 72 h | AUC(0-t) [34]: 26.5 µM·h | concentration at 24 h (Lung [35]): 2680 pmol/g | half-life [36]: 13.1 h | Tmax [14]: 0.25 h | concentration at 4 h [16]: 51.3 nM | Drug metabolism [37]: metabolite_detected | Drug uptake (Lung [38]): 282 pmol/g | Cmax [17]: 478 nM | Tmax [39]: 6 h | AUC(0-t) [18]: 19.6 µM·h | half-life [40]: 25 h
